# Active and inactive are the calls of the source. The calls are words filed in the database; no cut-off is given here.
# What was measured:
# L6 = assay: Cytotoxicity against rat L6 cells; type: cell-based
# Outline: (§1)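 IC50 values in µM, each the average of duplicate determinations. Parasites were T. b. rhodesiense STIB900 and axenic amastigotes of L. donovani MHOM/SD/62/1S-CL2D. Cytotoxicity was run on rat L6 myoblast cells.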
# [1] = Selectivity index, ratio of IC50 for rat L6 cells to IC50 for Trypanosoma brucei rhodesiense STIB 900; type: toxicity, cell-based; conditions: read-out: Ratio IC50
# Outline: (§2)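 Ratio of the L6 rat myoblast cytotoxicity IC50 to the IC50 against the parasite named in the line. Each IC50 is the average of duplicate determinations.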
# [2] = system: Trypanosoma brucei rhodesiense; assay: Antitrypanosomal activity against Trypanosoma brucei rhodesiense STIB 900 infected acute mouse model assessed as survival time at 1 mg/kg, ip administered daily for 4 days; type: functional; conditions: route intraperitoneal
# Outline: (§3)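 STIB900 acute mouse model of T. b. rhodesiense infection, with intraperitoneal dosing. Read-out is the average days of survival of treated mice. Cures are counted as mice that survive and stay parasite-free for 60 days.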
# Leishmania donovani = assay: Antileishmanial activity against Leishmania donovani MHOM/SD/62/1S-CL2D axenic amastigotes; type: functional, organism-based; outline: as §1
# [3] = system: Trypanosoma brucei rhodesiense; assay: Antitrypanosomal activity against Trypanosoma brucei rhodesiense STIB 900 infected acute mouse model assessed as cured mouse at 1 mg/kg, ip daily for 4 days; type: functional, organism-based; set-up: dose 1 mg/kg
# Outline: (§4)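 STIB900 acute mouse model of trypanosomiasis with intraperitoneal dosing. The regimens were daily for 4 days at 20, 5 or 1 mg/kg, or a single 10 mg/kg dose. A cure is a mouse that survives and is parasite-free for 60 days. Average days of survival are also recorded.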
# [4] = system: Trypanosoma brucei rhodesiense; assay: Antitrypanosomal activity against Trypanosoma brucei rhodesiense STIB 900 bloodstream trypomastigotes; type: functional, organism-based; outline: as §1
# [5] = Selectivity index, ratio of IC50 for rat L6 cells to IC50 for chloroquine-resistant Plasmodium falciparum K1; type: toxicity, cell-based; conditions: read-out: Ratio IC50; outline: as §2
# Plasmodium falciparum = assay: Antiplasmodial activity against chloroquine-resistant Plasmodium falciparum K1; type: functional, organism-based
# Outline: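 In vitro IC50 against chloroquine-resistant P. falciparum K1, reported as the average of duplicate determinations.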
# [6] = Selectivity index, ratio of IC50 for rat L6 cells to IC50 for Leishmania donovani MHOM/SD/62/1S-CL2D; type: toxicity, cell-based; conditions: read-out: Ratio IC50; outline: as §2
# [7] = system: Trypanosoma brucei rhodesiense; assay: Antitrypanosomal activity against Trypanosoma brucei rhodesiense STIB 900 infected acute mouse model assessed as survival time at 10 mg/kg, ip; type: functional; conditions: route intraperitoneal; outline: as §3
# [8] = system: Trypanosoma brucei rhodesiense; assay: Antitrypanosomal activity against Trypanosoma brucei rhodesiense STIB 900 infected acute mouse model assessed as survival time at 5 mg/kg, ip administered daily for 4 days; type: functional; conditions: route intraperitoneal; outline: as §3
# [9] = system: Trypanosoma brucei rhodesiense; assay: Antitrypanosomal activity against Trypanosoma brucei rhodesiense STIB 900 infected acute mouse model assessed as cured mouse at 10 mg/kg, ip; type: functional, organism-based; set-up: dose 10 mg/kg; outline: as §4
# [10] = system: Trypanosoma brucei rhodesiense; assay: Antitrypanosomal activity against Trypanosoma brucei rhodesiense STIB 900 infected acute mouse model assessed as survival time at 8 mg/kg, ip administered daily for 4 days; type: functional; conditions: route intraperitoneal
# [11] = system: Trypanosoma brucei rhodesiense; assay: Antitrypanosomal activity against Trypanosoma brucei rhodesiense STIB 900 infected acute mouse model assessed as cured mouse at 2 mg/kg, ip daily for 4 days; type: functional, organism-based; set-up: dose 2 mg/kg
# [12] = system: Trypanosoma brucei rhodesiense; assay: Antitrypanosomal activity against Trypanosoma brucei rhodesiense STIB 900 infected acute mouse model assessed as cured mouse at 8 mg/kg, ip daily for 4 days; type: functional, organism-based; set-up: dose 8 mg/kg
# [13] = system: Trypanosoma brucei rhodesiense; assay: Antitrypanosomal activity against Trypanosoma brucei rhodesiense STIB 900 infected acute mouse model assessed as survival time at 2 mg/kg, ip administered daily for 4 days; type: functional; conditions: route intraperitoneal
# [14] = system: Trypanosoma brucei rhodesiense; assay: Antitrypanosomal activity against Trypanosoma brucei rhodesiense STIB 900 infected acute mouse model assessed as cured mouse at 5 mg/kg, ip daily for 4 days; type: functional, organism-based; set-up: dose 5 mg/kg; outline: as §4
# [15] = system: Trypanosoma brucei rhodesiense; assay: Antitrypanosomal activity against Trypanosoma brucei rhodesiense STIB 900 infected acute mouse model assessed as survival time at 20 mg/kg, ip administered daily for 4 days; type: functional; conditions: route intraperitoneal; outline: as §3
# [16] = system: Trypanosoma brucei rhodesiense; assay: Antitrypanosomal activity against Trypanosoma brucei rhodesiense STIB 900 infected acute mouse model assessed as cured mouse at 20 mg/kg, ip daily for 4 days; type: functional, organism-based; set-up: dose 20 mg/kg; outline: as §4
Structure (SMILES),IC50 (L6),selectivity ratio [1],Survival [2],IC50 (Leishmania donovani),Activity [3],IC50 [4],selectivity ratio [5],IC50 (Plasmodium falciparum),selectivity ratio [6],Survival [7],Survival [8],Activity [9],Survival [10],Activity [11],Activity [12],Survival [13],Activity [14],Survival [15],Activity [16]
N=C(N)c1ccc(-c2cc3cc(C(=N)N)ccc3o2)c(O)c1,33.3 µM,16600,34.8 days,1.8 µM,inactive,0.002 µM,8320,0.004 µM,19,>55.3 days,>54.5 days,–,–,–,–,–,–,–,–
CC(C)NC(=N)c1ccc(-c2cc3cc(C(=N)NC(C)C)ccc3o2)c(O)c1,> 183 µM,> 8710,18.5 days,1.8 µM,inactive,0.021 µM,> 6540,0.028 µM,> 101,26.8 days,>50.5 days,inactive,–,–,–,–,–,–,–
Nc1nc(N)nc(Nc2ccc([As]3SCC(CO)S3)cc2)n1 (centres undefined) [MELARSOPROL],–,–,>51.5 days,–,Active,–,–,–,–,–,–,–,>60 days,Active,Active,>60 days,–,–,–
N=C(N)c1ccc(-c2cc3cc(C(=N)N)cc(O)c3o2)cc1,184 µM,61300,>30.8 days,5.3 µM,–,0.003 µM,3920,0.047 µM,35,>43 days,>60 days,–,–,–,–,–,Active,–,–
COc1cc(C(=N)N)cc2cc(-c3ccc(C(=N)N)cc3)oc12,30.7 µM,5120,27.3 days,3 µM,inactive,0.006 µM,5120,0.006 µM,10,>44 days,>60 days,–,–,–,–,–,Active,–,–
N=C(N)c1ccc(O)c(-c2cc3cc(C(=N)N)ccc3o2)c1,> 217 µM,> 43400,26 days,20 µM,inactive,0.005 µM,> 274,0.793 µM,> 11,>51.5 days,>60 days,–,–,–,–,–,Active,–,–
CC(C)NC(=N)c1ccc(-c2cc3cc(C(=N)NC(C)C)cc(O)c3o2)c(O)c1,> 179 µM,> 7780,26.3 days,46 µM,inactive,0.023 µM,> 577,0.31 µM,> 4,>50.7 days,>60 days,–,–,–,–,–,Active,–,–
CC(C)NC(=N)c1ccc(-c2cc3cc(C(=N)NC(C)C)ccc3o2)cc1,> 198 µM,> 1580,15.3 days,1.6 µM,inactive,0.125 µM,> 2710,0.073 µM,> 125,–,>53 days,inactive,–,–,–,–,–,–,–
N=C(N)c1ccc(-c2cc3ccc(C(=N)N)cc3o2)cc1,0.8 µM,114,26.5 days,3.1 µM,inactive,0.007 µM,267,0.003 µM,0.3,>39.5 days,>60 days,–,–,–,–,–,Active,–,–
CC(C)NC(=N)c1ccc(-c2cc3cc(C(=N)NC(C)C)cc(O)c3o2)cc1,> 185 µM,> 6610,>19.8 days,20 µM,inactive,0.028 µM,> 3300,0.056 µM,> 9,>36.3 days,>60 days,–,–,–,–,–,Active,–,–
Oc1cc(C2=NCCN2)ccc1-c1cc2cc(C3=NCCN3)ccc2o1,150 µM,18800,20 days,5.8 µM,inactive,0.008 µM,25000,0.006 µM,26,23.5 days,>60 days,inactive,–,–,–,–,–,–,–
Oc1cc(C2=NCCN2)ccc1-c1cc2cc(C3=NCCN3)cc(O)c2o1,> 193 µM,> 19300,–,16 µM,–,0.01 µM,> 6430,0.03 µM,> 12,–,>21 days,–,–,–,–,–,inactive,–,–
CC(C)NC(=N)c1ccc(-c2cc3ccc(C(=N)NC(C)C)cc3o2)c(O)c1,> 183 µM,> 20300,>46.5 days,39 µM,–,0.009 µM,> 307,0.597 µM,> 5,>51.8 days,>55.5 days,–,–,–,–,–,–,–,–
N=C(N)c1ccc(-c2cc3ccc(C(=N)N)cc3[nH]2)cc1 [DAPI],0.86 µM,51,–,–,–,0.017 µM,287,0.003 µM,–,–,>40.8 days,–,–,–,–,–,inactive,>60 days,Active
N=C(N)c1ccc(-c2cc3cc(C(=N)N)cc(O)c3o2)c(O)c1,2.1 µM,117,>33.5 days,14 µM,–,0.018 µM,34,0.061 µM,0.2,>49.5 days,>56.8 days,–,–,–,–,–,–,–,–
Oc1cc(C2=NCCN2)cc2cc(-c3ccc(C4=NCCN4)cc3)oc12,> 203 µM,> 50800,>39 days,7.4 µM,–,0.004 µM,> 9230,0.022 µM,> 27,>51.3 days,>49.8 days,–,–,–,–,–,–,–,–
COc1ccc(C2=NCCN2)cc1-c1cc2ccc(C3=NCCN3)cc2o1,11.1 µM,653,–,34 µM,–,0.017 µM,150,0.074 µM,0.3,–,25 days,–,–,–,–,–,inactive,–,–
COc1cc(C2=NCCN2)cc2cc(-c3ccc(C4=NCCN4)cc3)oc12,19.9 µM,160,–,4.5 µM,–,0.124 µM,622,0.032 µM,5,–,–,–,–,–,–,–,–,11.5 days,inactive

# From ChEMBL document CHEMBL1142519, “Synthesis and antiprotozoal activity of cationic 2-phenylbenzofurans” (J Med Chem, 2008)
